Source: ChEMBL document CHEMBL2093137, “WHO-TDR NTD Screening”
In brackets after ≈: the same amount, converted by molar mass.

Legend:
Schistosoma mansoni = experiment: WHO-TDR: Schistosomiasis; type: functional; design: concentration or dose not given beside the values
Procedure, shortened: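 Values are reported as percent inhibition and IC50. They come from a whole-organism screen of a 10,000-compound diverse Life Chemicals library against larval and/or adult worms of Schistosoma mansoni, Puerto Rican strain. The library had been filtered for drug-likeness and reactive groups.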

Onchocerca ochengi [1] = experiment: (§1) WHO-TDR: Onchocerciasis; type: functional; design: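 at 12.5 µM on microfilariae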
Procedure, shortened: (§2)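 Values are reported as percent inhibition and as IC50. They come from a whole-organism screen of a 10,000-compound diverse Life Chemicals library against microfilariae of Onchocerca ochengi or Onchocerca lienalis. The screen followed previously published standard procedures, with reference drugs as positive controls.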

Trypanosoma cruzi = experiment: WHO-TDR: Chagas disease; type: functional, organism-based, Homo sapiens; conditions: MRC5
Procedure, shortened: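 Each IC50 reflects antiparasitic potency against intracellular amastigotes of Trypanosoma cruzi Tulahuen CL2 beta-galactosidase strain. These were cultured in MRC-5SV2 human lung fibroblasts and exposed to a 10,000-compound diverse Life Chemicals library screened according to published standard procedures with a reference drug as positive control.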

[2] = tested on: Trypanosoma brucei brucei; experiment: WHO-TDR: Human African Trypanosomiasis (HAT); type: functional, organism-based; conditions: Squib-427
Procedure, shortened: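 Values are IC50 figures for antiparasitic potency. They come from a whole-organism screen of 10,000 diverse Life Chemicals compounds against bloodstream-form Trypanosoma brucei (Squib 427 strain).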

Leishmania infantum = experiment: WHO-TDR: Leishmaniasis; type: functional, organism-based, Mus musculus; conditions: Macrophage
Procedure, shortened: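 Values are IC50 figures for antiparasitic potency. They come from a whole-organism screen of a 10,000-compound diverse Life Chemicals library against Leishmania infantum MHOM/MA(BE)/67 amastigotes inside murine peritoneal macrophage host cells.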

Onchocerca ochengi [3] = experiment: as §1; type: functional; design: concentration or dose not given beside the values; procedure, shortened: as §2; remark: listed apart in the source
[4] = WHO-TDR: Cytotoxicity; type: toxicity, cell-based; conditions: human, MRC5 cells
Plasmodium falciparum K1 = experiment: WHO-TDR: Malaria; type: functional, organism-based, Homo sapiens; conditions: Erythrocyte
Procedure, shortened: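 Values are IC50 figures for antiplasmodial potency. They come from a whole-organism screen of 10,000 diverse Life Chemicals compounds against Plasmodium falciparum K1 growing inside human red blood cells, run by previously published standard procedures.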

Onchocerca lienalis = experiment: as §1; type: functional; design: concentration or dose not given beside the values; procedure, shortened: as §2;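 further: at 12.5 µM on microfilariae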
Brugia malayi = experiment: WHO-TDR: Lymphatic Filariasis; type: functional; design: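 tested at 10 µM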
Procedure, shortened: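 Values are percent inhibition and IC50 from a whole-organism screen against Brugia malayi microfilariae. The compounds, 10,000 in all, came from a diverse Life Chemicals library filtered for drug-likeness and reactive groups.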

Row | SMILES | % Inhibition (Schistosoma mansoni) [%] | % Inhibition (Onchocerca ochengi [1]) [%] | IC50 (Trypanosoma cruzi) [µg/mL] | IC50 [2] [µg/mL] | IC50 (Leishmania infantum) [µg/mL] | % Inhibition (Onchocerca ochengi [3]) [%] | IC50 [4] [µg/mL] | IC50 (Plasmodium falciparum K1) [µg/mL] | % Inhibition (Onchocerca lienalis) [%] | % Inhibition (Brugia malayi) [%]
1 | CCOc1ccccc1NC(=O)Cn1c(=O)n(Cc2cccs2)c(=O)c2ncccc21 | 0 | 100 | > 13.1 | 4.24 (≈ 9.72 µM) | > 13.1 | 0 | > 13.1 | 2.95 (≈ 6.76 µM) | – | –
2 | O=C(COc1ccc(F)cc1)NCC(c1ccsc1)N1CCc2ccccc2C1 (configuration not stated) | 0 | 100 | 3.73 (≈ 9.09 µM) | 4.19 (≈ 10.2 µM) | > 12.3 | 0 | > 12.3 | > 12.3 | – | –
3 | Cc1ccc(N2CCn3c2nnc(C(=O)NCCC2=CCCCC2)c3=O)cc1 | 0 | 0 | > 11.4 | > 11.4 | 3.69 (≈ 9.71 µM) | 0 | > 11.4 | 0.152 (≈ 0.4 µM) | – | –
4 | O=C(NCc1cc(-c2ccccc2F)on1)c1ccc(Br)o1 | 0 | 100 | > 11 | > 11 | > 11 | 0 | > 11 | > 11 | – | –
5 | COc1ccc(S(=O)(=O)CC(=O)Nc2sc(-c3ccccc3)cc2C(N)=O)cc1 | 0 | 100 | > 12.9 | 4.28 (≈ 9.95 µM) | > 12.9 | 0 | > 12.9 | 6.93 (≈ 16.1 µM) | – | –
6 | CCCc1cc(=O)[nH]c(-n2nc(C)cc2NC(=O)C23CC4CC(CC(C4)C2)C3)n1 | 100 | 100 | < 0.119 | < 0.119 | 3.84 (≈ 9.71 µM) | 75 | < 0.119 | 0.119 (≈ 0.3 µM) | – | –
7 | CCOc1cccc2cc(-c3csc(NC(=O)c4sc5ccccc5c4Cl)n3)oc12 | 0 | 0 | 11.8 (≈ 25.9 µM) | 0.237 (≈ 0.521 µM) | 3.69 (≈ 8.11 µM) | 0 | 0.237 (≈ 0.521 µM) | > 13.6 | – | –
8 | O=C(Nc1onc2c1CCCC2)c1cccc(Oc2ccccc2)c1 | 0 | 100 | 4.23 (≈ 12.7 µM) | 3.25 (≈ 9.71 µM) | > 10 | 0 | > 10 | 8.46 (≈ 25.3 µM) | – | –
9 | O=C(c1ccco1)N1CCN(c2ccc(-c3cccs3)nn2)CC1 | 0 | 100 | > 10.2 | > 10.2 | > 10.2 | 0 | > 10.2 | 5.12 (≈ 15 µM) | – | –
10 | Cc1ccc(S(=O)(=O)N2CCCCC2CC(=O)Nc2ccc(F)c(C(F)(F)F)c2)cc1 (configuration not stated) | 0 | 0 | 0.889 (≈ 1.94 µM) | 6.11 (≈ 13.3 µM) | > 13.8 | 0 | > 13.8 | > 13.8 | – | –
11 | CCOC(=O)CCNC(=O)NCC1CC(=O)N(c2ccc(Cl)cc2)C1 (configuration not stated) | 0 | – | > 11 | > 11 | > 11 | 100 | > 11 | > 11 | – | –
12 | CN(Cc1ccco1)S(=O)(=O)c1ccc(C(=O)Nc2nnc(-c3cccs3)o2)cc1 | 0 | – | 0.456 (≈ 1.03 µM) | 4.22 (≈ 9.49 µM) | > 13.3 | – | 2.5 (≈ 5.62 µM) | 6.65 (≈ 15 µM) | 0 | 0
13 | Cc1nn(-c2ccc(F)cc2)c2ncc(C(=O)NCc3ccco3)c(Cl)c12 | 25 | – | 0.398 (≈ 1.03 µM) | 0.292 (≈ 0.759 µM) | 3.74 (≈ 9.71 µM) | – | 1.31 (≈ 3.41 µM) | 8.26 (≈ 21.5 µM) | 0 | 0
14 | COc1ccc(OC)c(-c2csc(NC(=O)Cc3ccc(SC)cc3)n2)c1 | 0 | – | 0.663 (≈ 1.66 µM) | 3.52 (≈ 8.79 µM) | > 12 | – | > 12 | 3.55 (≈ 8.87 µM) | 11.35 | 0
15 | O=C(/C=C/c1cccs1)N(CCCN1CCOCC1)c1nc2ccccc2s1 | 0 | – | 4.43 (≈ 10.7 µM) | 4.37 (≈ 10.6 µM) | 1.98 (≈ 4.79 µM) | – | > 13.5 | 10.5 (≈ 25.3 µM) | 16.32 | 0
16 | O=C(COc1ccccc1)Oc1ccc2nc(N3CCN(c4ccccc4)CC3)sc2c1 | 0 | – | 9.76 (≈ 21.9 µM) | > 13.4 | 1.96 (≈ 4.4 µM) | – | > 13.4 | > 13.4 | 0 | 0
17 | CS(=O)(=O)NCC(c1ccco1)S(=O)(=O)c1ccc(Cl)cc1 (configuration not stated) | 0 | – | 0.513 (≈ 1.41 µM) | 10.9 (≈ 30 µM) | > 10.9 | – | > 10.9 | > 10.9 | 6.7 | 33.33
18 | Cc1cccc(-c2nc(CCNC(=O)c3ccco3)cs2)c1 | 0 | – | 2.46 (≈ 7.87 µM) | 0.307 (≈ 0.983 µM) | 3.95 (≈ 12.7 µM) | – | 4.35 (≈ 13.9 µM) | 6.12 (≈ 19.6 µM) | 0 | 0
19 | CCCc1cc(=O)n(CC(=O)Nc2ccc(C)cc2)c(-n2nc(C)cc2C)n1 | 0 | – | 0.764 (≈ 2.01 µM) | 6.35 (≈ 16.7 µM) | > 11.4 | – | 10.5 (≈ 27.6 µM) | > 11.4 | 27.7 | 0
20 | COc1ccccc1-c1nnc(NC(=O)c2ccc(S(=O)(=O)N(C)Cc3ccco3)cc2)o1 | 0 | – | 0.511 (≈ 1.09 µM) | 4.55 (≈ 9.71 µM) | 9.57 (≈ 20.4 µM) | – | 5.89 (≈ 12.6 µM) | 10.2 (≈ 21.8 µM) | 0 | 0
21 | COc1ccc(Cl)c2sc(N(CCCN(C)C)C(=O)c3ccc(Br)s3)nc12 | 100 | – | 1.77 (≈ 3.62 µM) | 5.66 (≈ 11.6 µM) | 0.51 (≈ 1.04 µM) | – | 6.71 (≈ 13.7 µM) | > 15.8 | 0 | 0
22 | CN(C)CCN(C(=O)CCCS(=O)(=O)c1ccccc1)c1nc2ccc(F)cc2s1 | 0 | – | 0.759 (≈ 1.69 µM) | > 14.6 | > 14.6 | – | > 14.6 | > 14.6 | 12.34 | 33.33
23 | Cc1ccc2sc(N(Cc3cccnc3)C(=O)CSc3ccccc3)nc2c1C | 0 | – | 0.938 (≈ 2.24 µM) | > 12.6 | > 12.6 | – | > 12.6 | > 12.6 | 0 | 0
24 | Fc1ccc(Nc2nc(N3CCCC3)nc(N3CCCC3)n2)cc1 | 0 | – | 3.85 (≈ 11.7 µM) | 0.442 (≈ 1.35 µM) | > 10.9 | – | > 10.9 | > 10.9 | 9.215 | 0
25 | C=CCn1/c(=N\C(=O)Cc2ccc(S(C)(=O)=O)cc2)sc2c(OC)ccc(OC)c21 | 0 | – | 4.07 (≈ 9.11 µM) | 0.462 (≈ 1.03 µM) | 4.34 (≈ 9.71 µM) | – | 13.2 (≈ 29.6 µM) | 11.2 (≈ 25.1 µM) | 13.3 | 0
26 | COc1ccc(Cl)c2sc(NC(=O)c3ccc4c(c3)OCCO4)nc12 | 0 | – | 0.702 (≈ 1.86 µM) | 3.57 (≈ 9.49 µM) | 0.366 (≈ 0.971 µM) | – | 3.43 (≈ 9.09 µM) | > 11.3 | 53.4 | 0
